{
  "source": "ChEMBL document CHEMBL1132467",
  "about": "“Structural specificity of chloroquine-hematin binding related to inhibition of hematin polymerization and parasite growth” (J Med Chem, 1999)",
  "data": [
    {"tested_on": "Plasmodium falciparum", "experiment": "Parasite growth in chloroquine-sensitive Plasmodium falciparum NF54", "type": "functional, organism-based", "outline": "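P. falciparum NF54 or K1 was maintained by the Trager-Jensen culture method with minor variations. Growth inhibition was measured by a semiautomated microdilution assay on asynchronous stock cultures.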", "units": {"IC50": "µM"}, "values": [
      {"smiles": "CCN(CC)CC(C)Nc1ccnc2cc(Cl)ccc12", "note": "(stereo not given)", "IC50": 0.041},
      {"smiles": "CCN(CC)CCCC(C)Nc1ccnc2ccccc12", "note": "(stereo not given)", "IC50": 0.35},
      {"smiles": "CCN(CC)CCCC(C)Nc1cc(C)nc2cc(Cl)ccc12", "note": "(stereo not given)", "IC50": 0.15},
      {"smiles": "CCN(CC)CCCC(C)Nc1ccnc2cc(N)ccc12", "note": "(stereo not given)", "IC50": 2.6},
      {"smiles": "CCN(CC)CCCC(C)Nc1ccnc2ccc(Cl)cc12", "note": "(stereo not given)", "IC50": 0.17},
      {"smiles": "CCNc1ccnc2cc(Cl)ccc12", "IC50": 0.82},
      {"smiles": "CCN(CC)CCCC(C)Nc1ccnc2cc([N+](=O)[O-])ccc12", "note": "(stereo not given)", "IC50": 0.015},
      {"smiles": "CCC(CC)CCCC(C)Nc1ccnc2cc(Cl)ccc12", "note": "(stereo not given)", "IC50": 0.054},
      {"smiles": "CCN(CC)CCCC(C)Nc1c(C)cnc2cc(Cl)ccc12", "note": "(stereo not given)", "IC50": 0.02},
      {"smiles": "CCN(CC)CCCC(C)Nc1ccnc2cc(Br)ccc12", "note": "(stereo not given)", "IC50": 0.093},
      {"smiles": "CCN(CC)CCCCC(C)Nc1ccnc2cc(Cl)ccc12", "note": "(stereo not given)", "IC50": 0.024},
      {"smiles": "Nc1ccnc2cc(Cl)ccc12", "IC50": 1.7},
      {"smiles": "CCNCCCC(C)Nc1ccnc2cc(Cl)ccc12", "note": "(stereo not given) [DESETHYLCHLOROQUINE]", "IC50": 0.045}
    ]},
    {"biological_target": "hematin (cell-free polymerization, no protein)", "experiment": "Inhibition of hematin polymerization", "units": {"IC50": "µM"}, "values": [
      {"smiles": "CCN(CC)CC(C)Nc1ccnc2cc(Cl)ccc12", "note": "(stereo not given)", "IC50": 18},
      {"smiles": "CCN(CC)CCCC(C)Nc1ccnc2ccccc12", "note": "(stereo not given)", "IC50": "> 2500"},
      {"smiles": "CCN(CC)CCCC(C)Nc1ccnc2cc(N)ccc12", "note": "(stereo not given)", "IC50": "> 2500"},
      {"smiles": "CCN(CC)CCCC(C)Nc1ccnc2ccc(Cl)cc12", "note": "(stereo not given)", "IC50": "> 2500"},
      {"smiles": "CCNc1ccnc2cc(Cl)ccc12", "IC50": 70},
      {"smiles": "CCN(CC)CCCC(C)Nc1c(C)cnc2cc(Cl)ccc12", "note": "(stereo not given)", "IC50": 15},
      {"smiles": "CCNCCCC(C)Nc1ccnc2cc(Cl)ccc12", "note": "(stereo not given) [DESETHYLCHLOROQUINE]", "IC50": 15}
    ]},
    {"tested_on": "not listed separately", "experiment": "Association constant evaluated towards Hematin mu-oxo dimer", "units": {"Ka": "M⁻¹"}, "values": [
      {"smiles": "CCN(CC)CC(C)Nc1ccnc2cc(Cl)ccc12", "note": "(stereo not given)", "Ka": 270000},
      {"smiles": "CCN(CC)CCCC(C)Nc1ccnc2ccccc12", "note": "(stereo not given)", "Ka": 85000},
      {"smiles": "CCN(CC)CCCC(C)Nc1cc(C)nc2cc(Cl)ccc12", "note": "(stereo not given)", "Ka": 91000},
      {"smiles": "CCN(CC)CCCC(C)Nc1ccnc2cc(N)ccc12", "note": "(stereo not given)", "Ka": 290000},
      {"smiles": "CCNc1ccnc2cc(Cl)ccc12", "Ka": 46000},
      {"smiles": "CCN(CC)CCCC(C)Nc1ccnc2cc([N+](=O)[O-])ccc12", "note": "(stereo not given)", "Ka": 290000},
      {"smiles": "CCC(CC)CCCC(C)Nc1ccnc2cc(Cl)ccc12", "note": "(stereo not given)", "Ka": 79000},
      {"smiles": "CCN(CC)CCCC(C)Nc1c(C)cnc2cc(Cl)ccc12", "note": "(stereo not given)", "Ka": 150000},
      {"smiles": "CCN(CC)CCCC(C)Nc1ccnc2cc(Br)ccc12", "note": "(stereo not given)", "Ka": 120000},
      {"smiles": "CCN(CC)CCCCC(C)Nc1ccnc2cc(Cl)ccc12", "note": "(stereo not given)", "Ka": 150000},
      {"smiles": "Nc1ccnc2cc(Cl)ccc12", "Ka": 52000},
      {"smiles": "CCNCCCC(C)Nc1ccnc2cc(Cl)ccc12", "note": "(stereo not given) [DESETHYLCHLOROQUINE]", "Ka": 180000}
    ]},
    {"tested_on": "Plasmodium falciparum", "experiment": "Parasite growth in chloroquine-resistant Plasmodium falciparum K1", "units": {"IC50": "µM"}, "values": [
      {"smiles": "CCN(CC)CC(C)Nc1ccnc2cc(Cl)ccc12", "note": "(stereo not given)", "IC50": 0.093},
      {"smiles": "CCN(CC)CCCC(C)Nc1ccnc2ccccc12", "note": "(stereo not given)", "IC50": 8},
      {"smiles": "CCN(CC)CCCC(C)Nc1cc(C)nc2cc(Cl)ccc12", "note": "(stereo not given)", "IC50": 1.1},
      {"smiles": "CCN(CC)CCCC(C)Nc1ccnc2cc(N)ccc12", "note": "(stereo not given)", "IC50": 4.3},
      {"smiles": "CCN(CC)CCCC(C)Nc1ccnc2ccc(Cl)cc12", "note": "(stereo not given)", "IC50": 4.9},
      {"smiles": "CCNc1ccnc2cc(Cl)ccc12", "IC50": 0.87},
      {"smiles": "CCN(CC)CCCC(C)Nc1ccnc2cc([N+](=O)[O-])ccc12", "note": "(stereo not given)", "IC50": 0.068},
      {"smiles": "CCC(CC)CCCC(C)Nc1ccnc2cc(Cl)ccc12", "note": "(stereo not given)", "IC50": 0.2},
      {"smiles": "CCN(CC)CCCC(C)Nc1c(C)cnc2cc(Cl)ccc12", "note": "(stereo not given)", "IC50": 0.059},
      {"smiles": "CCN(CC)CCCC(C)Nc1ccnc2cc(Br)ccc12", "note": "(stereo not given)", "IC50": 1.4},
      {"smiles": "CCN(CC)CCCCC(C)Nc1ccnc2cc(Cl)ccc12", "note": "(stereo not given)", "IC50": 0.42},
      {"smiles": "Nc1ccnc2cc(Cl)ccc12", "IC50": 1},
      {"smiles": "CCNCCCC(C)Nc1ccnc2cc(Cl)ccc12", "note": "(stereo not given) [DESETHYLCHLOROQUINE]", "IC50": 1.3}
    ]}
  ]
}
